Results reported in PubChem BioAssay AID624466 (The Scripps Research Institute Molecular Screening Center, 2012).
Out of some 360,000 compounds screened, about 5,400 (1.5%) were called active.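 Rule for the calls: active = inhibition above a per-plate cutoff, the mean inhibition of test compounds on that plate plus 3 SD (cut at about 49% in these data); inactive = the rest.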 For the sample, actives were picked, then their nearest neighbours and some compounds at random.

The molecules below were run against Trace amine-associated receptor 1 (Homo sapiens) (UniProt Q96RJ0) (assay: human TAAR1 antagonists, primary screen, Fluo-8 calcium fluorescence, CHO RD-HGA16 cells (AID 624466;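 note: 0% = DMSO plus EC80 beta-PEA response and 100% = DMSO alone without agonist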)). Settings: CHO RD-HGA16 TAAR1, Fluo-8 calcium fluorescence, antagonist; at 3 µM; active compounds read high.
Chain of Trace amine-associated receptor 1 (Homo sapiens) (Q96RJ0 whole entry, looked up): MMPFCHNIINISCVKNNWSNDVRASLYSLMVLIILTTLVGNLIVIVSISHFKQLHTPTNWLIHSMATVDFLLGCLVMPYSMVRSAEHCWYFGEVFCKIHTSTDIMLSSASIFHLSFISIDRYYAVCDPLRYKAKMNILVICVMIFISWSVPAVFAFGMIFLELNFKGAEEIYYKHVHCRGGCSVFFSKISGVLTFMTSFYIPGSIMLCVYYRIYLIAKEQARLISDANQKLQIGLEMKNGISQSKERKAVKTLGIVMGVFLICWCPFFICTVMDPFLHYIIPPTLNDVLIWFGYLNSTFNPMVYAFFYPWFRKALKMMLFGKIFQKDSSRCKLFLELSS
In short: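 Material: RD-HGA16 CHO cells with stable hTAAR1 and Gα16; Dosing: single nominal final test compound concentration of 3 µM; Schedule: seeding 17-24 h prior, 75-min 37 °C, 30-min RT dye loading; Detection: kinetic Fluo-8 calcium fluorescence measurement; Measure: % inhibition from peak post-agonist over basal fluorescence ratio; Benchmarks: vehicle and agonist controls.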

SMILES | inhibition
CN(c1ccccc1)S(=O)(=O)c1ccc(NC(=O)COc2ccccc2)cc1 | 40.2% (inactive)
Cc1noc(C)c1NC(=O)Nc1ccc2c(c1)C(=O)N([C@H](C)CO)C[C@H](C)[C@H](CN(C)Cc1ccncc1)OCCCC[C@@H](C)O2 | 8.35% (inactive)
O=C(NCc1ccccc1)[C@H]1CCCN1C(=O)[C@H]1CCCN1C(=O)N1CCOCC1 | 15.4% (inactive)
CCOc1cc(NC(=S)NCc2ccco2)c(OCC)cc1NC(=O)c1ccco1 | 9.19% (inactive)
O=C1c2ccccc2C(=O)N1CCC#Cc1ccc2cc(C3(O)CCCCC3)oc(=O)c2c1 | 75.1% (active)
CCOC(=O)N1CCC(=NNC(N)=O)CC1 | 5.25% (inactive)
O=C1[C@H]2[C@@H](c3ccc(C(F)(F)F)cc3)N[C@]3(CCCN(Cc4ccc(Br)cc4)C3=O)[C@H]2C(=O)N1Cc1ccccc1 | -23.7% (inactive)
CC(NC(=O)c1ccccc1)C(=O)OCC(=O)Nc1cccc(S(=O)(=O)N2CCCC2)c1 (stereo not given) | -4.21% (inactive)
OC(c1ccccc1)(c1ccccc1)C1CCN(CCCOc2ccc(-c3ccsc3)cc2)CC1 | 51.2% (active)
CC(=NNC(N)=O)c1ccc(Cl)c(-n2cccc2)c1 | -7.84% (inactive)
C/C(=N\Nc1nc(Nc2ccccc2)nc(N2CCOCC2)n1)c1cccs1 | 9.62% (inactive)
CCOc1ccc(NC(=O)[C@H](C)NC(=O)C2CC(=O)N(c3ccc(OC)cc3)C2)cc1 (stereo not given in full) | -34.6% (inactive)
Cc1cc2nc(-c3ccc(F)cc3)c(Cc3ccsc3)n2c(C)c1Br | -3.77% (inactive)
O=C(CCN1CCN(c2ccccc2)CC1)NNC(=S)Nc1ccccc1 | -13.7% (inactive)
CCN1CCc2c(C#N)c(NCc3ccccc3)nc(NCCO)c2C1 | 106% (active)
COc1cc(OC)c2c(c1)OC(=O)CC2c1cc(OC)c(OC)c(OC)c1 (stereo not given) | -6.82% (inactive)
COc1ccc(-c2nc3cnccn3c2NC2CCCCC2)cc1-c1cccc(Cl)c1 | -50.3% (inactive)
O=C(c1ccc(C(F)(F)F)cc1)N1CCC(=O)N([C@H](COCc2ccccc2)Cc2ccccc2)CC1 | 14.8% (inactive)
C=CCCN(Cc1ccccc1)S(=O)(=O)c1ccccc1Br | 35.3% (inactive)
O=C(Nc1ccc(S(=O)(=O)N2CCOCC2)cc1)C1CCN(S(=O)(=O)c2ccc(Cl)cc2)CC1 | 8.67% (inactive)
COc1cccc(CNC(=O)[C@H]2CCCN2C(=O)[C@H]2CCCN2C(=O)c2cc(F)cc(F)c2)c1 | 4.19% (inactive)
O=S1(=O)CC(N2CCN(CCO)CC2)CN1Cc1cn(Cc2cccc(Cl)c2)nn1 (stereo not given) | -8.99% (inactive)
O=C1C=C(c2ccc(Cl)cc2)C(=O)N1Nc1ccccc1 | 74.6% (active)
COc1ccc(N(CC(=O)N/N=C/c2cccc3c2OCCO3)S(=O)(=O)c2ccc(NC(C)=O)cc2)cc1 | 29.3% (inactive)
CC(C)C[C@@H]1Cc2[nH][nH]c(=O)c2[C@H](CCc2ccccc2)O1 | -21.2% (inactive)
